Measurements taken from paper PMC3470735 (Nuclear medicine and biology, 2012).
Entries after “also recorded” stand apart in the source; their conditions may differ.

How the values were obtained:
[1] = Biodistribution of 64Cu-labeled BFCs in female SCID mice; assay type: in vivo; settings: for radioactivity in blood (%ID/g): 24 h post-injection; for decrease of %ID/g in kidney by 24 h: by 24 h relative to 1 h
In short: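 Female SCID mice, n = 4/group, received 64Cu-labeled chelator (0.74 MBq in 100 μL saline) by tail-vein injection; labeling was done in 0.1 M NH4OAc, pH 5.5. At 1, 4 and 24 h, mice were anesthetized with 1-2% isoflurane and killed by cervical dislocation. Blood, lung, liver, spleen, pancreas, kidney, muscle and bone were weighed and gamma-counted. %ID/g was decay-corrected and normalized to tissue weight.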

[2] = Complexation kinetics with Cu; assay type: physicochemical; settings: ligand 1 mM, Cu(II) 7 μM, AAIII 14 μM, 0.15 M NH4OAc pH 5.0, room temperature, 1 h
In short: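 Cu(II)–Arsenazo III reagent made in metal-free 0.15 M NH4OAc, pH 5.0 (14 μM AAIII, 7 μM Cu(II)), kept in the dark and stirred 2 h to equilibrate. Instrument zeroed against AAIII alone. Test compound was added from a 1 mM solution into the Cu(II)–AAIII cells at room temperature. A610 was read every 30 s for 1 h and compared with Cu(II)–AAIII alone.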

[3] = cited from earlier work
[4] = In vitro rat serum stability of 64Cu-labeled chelators; assay type: in vitro ADME; settings: 37 °C, 48 h incubation, TLC
In short: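 Chelator was labeled with 64Cu in 0.1 M NH4OAc, pH ~5.5. Labeled complex (10 μL, ~3.7 MBq) was added to 90 μL rat serum at 37 °C. Aliquots taken at 1, 2, 4, 24 and 48 h were run on C-18 TLC in 10% NH4OAc:MeOH (3:7), and percent 64Cu still bound was determined.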

| radioactivity in blood (%ID/g) [1] | decrease of %ID/g in kidney by 24 h [1] | percentage of intact 64Cu complex in rat serum [4] | SMILES | complexation kinetics with Cu(II) [2] | stability of 64Cu complex in rat serum [3] |
| --- | --- | --- | --- | --- | --- |
| 0.18 ± 0.06 %ID/g | 60% | – | O=C(O)CNC(Cc1ccc([N+](=O)[O-])cc1)CN1CCN(CC(=O)O)CCN(CC(=O)O)CC1 (stereo not shown) [C-NE3TA, 4-carboxymethyl-7-[2-(carboxymethyl-amino)-3-(4-nitro-phenyl)-propyl]-[1,4,7]triazonan-1-yl-acetic acid] | formed complexes with Cu(II) almost immediately; also recorded: rapidly formed complexes with Cu(II) | – |
| 0.47 ± 0.17 %ID/g | – | 93.9% | Nc1ccc(CC2CN(CC(=O)O)CCN(CC(=O)O)CCN(CC(=O)O)CCN2CC(=O)O)cc1 (stereo not shown) [p-NH2-Bn-DOTA, 2-(4-aminobenzyl)-1,4,7,10-tetraazacyclododecane-1,4,7,10-tetraacetic acid, reference compound] | – | – |

More lines, now with the values behind:

| SMILES | radioactivity in blood (%ID/g) [1] | decrease of %ID/g in kidney by 24 h [1] | percentage of intact 64Cu complex in rat serum [4] | complexation kinetics with Cu(II) [2] | stability of 64Cu complex in rat serum [3] |
| --- | --- | --- | --- | --- | --- |
| O=C(O)CN1CCN(CCN(CC(=O)O)Cc2ccc([N+](=O)[O-])cc2)CCN(CC(=O)O)CC1 [N-NE3TA, 4-carboxymethyl-7-[2-[carboxymethyl-(4-nitro-benzyl)-amino]-ethyl]-[1,4,7]triazonan-1-yl-acetic acid] | 0.13 ± 0.06 %ID/g | 60% | – | formed complexes with Cu(II) almost immediately; also recorded: rapidly formed complexes with Cu(II) | – |
| O=C(O)CNCCN1CCN(CC(=O)O)CCN(CC(=O)O)CC1 [NE3TA] | – | – | – | – | high stability |
| Nc1ccc(C[C@H]2CN(CC(=O)O)CCN(CC(=O)O)CCN2CC(=O)O)cc1 [p-NH2-Bn-NOTA, S-2-(4-aminobenzyl)-1,4,7-triazacyclononane-1,4,7-triacetic acid] | – | – | 97.9% | – | – |
